# MT1-MMP act inh: blocks activation of human MT1-MMP; actives 0.061% (n = 360,000); AID 651647; HT1080 RFP-PRO-GFP cells, GFP/RFP ratio fluorescence, overnight; percent of plate control window, DMSO zero; GFP/RFP ratio change, % at 20 µM;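 active means GFP/RFP ratio change of at least 30% with cell ATP level not reduced by more than half and red fluorescence within 50% of control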
#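 Assay system: HT1080 cells carrying an RFP-PRO-GFP reporter | Dosing: Single dose of 20 µM compound, 1% DMSO final | Incubation: Cells overnight before dosing, compound overnight, 37 °C, 5% CO2 | Evaluation: GFP/RFP fluorescence ratio | Control set: DMSO and RFP-L50D-GFP cell wells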
# SKN-1 inh: blocks SKN-1 activity in C. elegans; C. elegans VP596 Pgst-4::GFP/RFP ratio, acrylamide-induced, 24 h; inhibition, % at 21.8 µM; actives 0.49% (n = 360,000);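 active means interference check ratio from 0.5 to 1.5 plus GFP to RFP signal ratio inhibition reaching or exceeding a fixed threshold, cut at about 30% in these data, passing the limit was not always enough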
# TbMetRS inhib: blocks T. brucei methionyl-tRNA synthetase activity. purified T. brucei MetRS, ATP depletion, Kinase-Glo luminescence. inhibition, % at 11.9 µM. actives 0.4% (n = 360,000);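 active means inhibition above a per-plate cutoff of the control wells' mean inhibition plus 3 SD, cut at about 5.5% in these data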;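 further: 0% = DMSO wells median and 100% = median of wells with control inhibitor compound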
#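 System: purified T. brucei MetRS enzyme / Detection: Kinase-Glo luciferase luminescence reporting remaining unconsumed ATP / Medium: HEPES buffer with MgCl2, KCl, DTT, spermine, BSA, pyrophosphatase / Replication: singlicate, one well per compound / Evaluation: percent inhibition relative to median high and low control wells / Schedule: 2 h aminoacylation at 25 °C after 15 min preincubation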
# iPSC survival up: increases survival of single human iPS cells; hiPSC single-cell survival, ATPlite luminescence; 100% = ROCK inhibitor wells, 0% = DMSO; survival enhancement, % at 20 µM; actives 0.044% (n = 360,000); AID 602274; in the data active means survival enhancement above about 18%;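 further: cells exposed to compounds for 16 hours before the ATP read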
# E coli Lon inh: inhibitors of E. coli Lon protease; P0A9M0; purified E. coli Lon protease, fluorescence polarization; actives 0.42% (n = 360,000); inhibition, % at 7.94 µM; AID 602123; in the data active means inhibition above about 13%, passing the limit was not always enough;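 further: 0% = enzyme with probe and DMSO and 100% = no enzyme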
# PREPL inhibitor: human PREPL enzyme inhibition. Q4J6C6. recombinant PREPL, fluorescence polarization activity-based probe. inhibition, % at 5.96 µM. actives 0.68% (n = 320,000); in the data active means inhibition above about 43%;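 further: 0% = enzyme with DMSO and 100% = wells lacking enzyme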
# Target sequence (Q4J6C6 whole entry, looked up): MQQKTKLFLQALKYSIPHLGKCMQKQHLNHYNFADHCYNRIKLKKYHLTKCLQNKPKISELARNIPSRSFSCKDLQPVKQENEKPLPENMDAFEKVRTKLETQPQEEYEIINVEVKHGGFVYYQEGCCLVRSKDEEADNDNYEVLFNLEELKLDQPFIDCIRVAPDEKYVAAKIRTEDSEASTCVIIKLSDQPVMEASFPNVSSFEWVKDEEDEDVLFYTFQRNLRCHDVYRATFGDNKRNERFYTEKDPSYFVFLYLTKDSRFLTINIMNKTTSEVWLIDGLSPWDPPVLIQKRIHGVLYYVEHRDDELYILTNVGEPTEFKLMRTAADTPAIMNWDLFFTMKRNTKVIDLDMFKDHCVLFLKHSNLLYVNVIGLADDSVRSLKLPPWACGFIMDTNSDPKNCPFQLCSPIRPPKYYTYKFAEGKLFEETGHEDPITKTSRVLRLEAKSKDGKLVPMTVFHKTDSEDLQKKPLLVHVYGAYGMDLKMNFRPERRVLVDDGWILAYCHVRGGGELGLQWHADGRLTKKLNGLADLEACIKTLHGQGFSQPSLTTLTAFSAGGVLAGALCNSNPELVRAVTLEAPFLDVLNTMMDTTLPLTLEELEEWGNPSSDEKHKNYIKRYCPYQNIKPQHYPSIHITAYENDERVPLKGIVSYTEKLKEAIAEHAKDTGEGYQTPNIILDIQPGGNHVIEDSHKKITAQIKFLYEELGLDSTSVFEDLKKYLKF
# * marks the source's active call; other numbers are inactive results; i = inactive; . = no result shown; ! = not confirmed by another sample. Only some compounds are listed: those with a hit (about 1.8% of all), similar ones and a draw of the others.
SMILES,MT1-MMP act inh,SKN-1 inh,TbMetRS inhib,iPSC survival up,E coli Lon inh,PREPL inhibitor
CC1(C(=O)Nc2cnc3ccccc3c2)CCN1C(=O)c1ccccc1CCc1ccccc1 (centres undefined),-3,39*,0,-2,-2,.
CN1CCN(C(=O)/C(=C/c2cn(S(=O)(=O)N(C)C)c3ccccc23)NC(=O)c2ccccc2F)CC1,-2,10,-1,0,-1,-6
COc1ccc(CN2C[C@@H](CO)O[C@@H](n3cnc4c(NCCN(C)C)ncnc43)C2)cc1,-1,7,0,-3,0,.
Cc1ccc(S(=O)(=O)NCCCCC(NC(=O)OC(C)(C)C)C(=O)O)cc1 (centres undefined) (tested in a mixture with another compound),-8,35*,0,-1,5,-3
CC(C)(C)c1cc[n+](-c2[nH]c(=O)sc2/C=N/N=C(\[O-])c2cccnc2)cc1,5,10,0,0,3,20
Cn1nccc1C(=O)N1CCC(Cc2ccccc2)CC1,0,38*,0,0,-8,9
O=C(NCc1ccncc1)c1ccc(-c2ccc(F)c(F)c2)c2ccoc12,10,62*,0,-2,-13,.
Cc1ccc(O)c(-c2cc(-c3cccc(F)c3)n[nH]2)c1,7,37*,0,3,15,12
CC(c1ccccc1)n1c(S(=O)(=O)O)nc2ccccc21 (centres undefined),5,-6,-1,2,-3,5
Cc1c(C)n(Cc2ccccc2)c2ccc(C(=O)OCCN(C)C)cc12,-11,36*,0,0,-2,20
CC1=C(C(=O)OCC2CCCO2)C(c2ccccc2OC(C)C)C2=C(CC(c3ccco3)CC2=O)N1 (centres undefined),-3,40*,1,-3,7,23
Cc1ccc(CNc2ccc3c(c2)OCO3)cc1,-118,5,-1,-4,24*,41
Fc1ccccc1-c1nc(-c2ccncc2)no1,-1,46*,0,1,8,14
C[C@H](CO)N1C[C@H](C)[C@H](CN(C)C(=O)Nc2ccccc2F)OCc2cnnn2CCCC1=O,3,-7,0,4,2,.
Cc1ccc(C)c(-n2cc(CNCCc3cnccn3)c(-c3ccccc3)n2)c1,-3,-1,-1,-1,39*,8
O=C(NCCS(=O)(=O)NCCCc1ccccc1)c1ccccc1,-1,7,0,0,-5,-21
COc1cc2c(C#N)c(N3CCCC3)nc(N)c2c(N)n1,-5,17,0,1,-3,12
CCCNC(=O)C[C@@H]1CC[C@H]2NC[C@H](O)COC[C@@H]2O1,0,11,0,.,.,.
COC(=O)c1cc(NC(=O)CC2SC(=Nc3ccccc3)N(CCc3c[nH]c4ccccc34)C2=O)cc(C(=O)OC)c1 (centres undefined),-10,36*,0,2,0,-26
CCCCCCCCCCCCCCCC[n+]1ccc(/C=N/O)cc1,-39,43*,0,-2,-3,41
CN(C)c1ccc(/C=C/c2ccc3ccccc3n2)cc1,-57,58*,-3,-1,-133,60*
CCCSc1nc(N2CCOCC2)c2c(c1C#N)CC(C)(C)SC2,-2,38*,0,23*,-10,14
COc1cccc(C(C(=O)NC2CCCC2)N2CCN(c3cc(C)ccc3C)CC2)c1OC (centres undefined),-20,12,-1,.,.,.
CN1CCN(C(=S)Nc2cc([N+](=O)[O-])ccc2Cl)CC1,-6,-4,0,-3,14,-4
O=C(CNc1ccc2c(c1)OCO2)N/N=C\c1ccccc1Cl,-27,2,0,-2,-1,50*
SMILES,MT1-MMP act inh,SKN-1 inh,TbMetRS inhib,iPSC survival up,E coli Lon inh,PREPL inhibitor
Cc1onc(-c2c(Cl)cccc2Cl)c1C(=O)N=C(N)N1CCOCC1,-2,-5,0,-1,0,-5
O=C(N/N=C\c1ccc(-c2ccccc2[N+](=O)[O-])o1)C1COc2cc3ccccc3cc2O1 (centres undefined),-1,4,10*,0,-2,24
O=C(c1ccccc1)c1cnc[nH]1,-1,8,-1,0,5,-5
CCCCN1C[C@H](Cc2ccccc2)[C@@H](CC(=O)Nc2ccccc2)C1=O,-8,-12,0,-2,-5,10
O=C(CSc1ncnc2c1oc1ccccc12)NCc1ccco1,6,-1,0,0,-5,-1
O=C(O)COc1ccc(/C=N/NC(=O)C(O)(c2ccccc2)c2ccccc2)cc1,3,40*,-1,0,-2,3
Cc1cccc(-n2nc3c(c2NC(=O)C2CC2)CS(=O)(=O)C3)c1C,0,35*,-1,0,6,7
O=C(NC1CC1)c1cc(-c2ccc(Br)cc2)nc2ccccc12,-7,36*,0,0,0,-13
O=C(N/N=C\c1ccncc1)c1ccc(Br)s1,-5,41*,0,0,-7,.
COc1ccc(N2CCN(CC(O)COCCOc3ccc(Br)cc3)CC2)cc1 (centres undefined),-1,3,0,0,-20,10
C=CCNC(=O)c1cc2c(=O)n3ccccc3nc2s1,1,41*,-1,-1,0,10
CN(CC(=O)Nc1ccc(Cl)cc1)C(=O)CCNC(=O)c1ccc(Cl)cc1,-3,-24,3,0,5,-3
CCn1nc(CCC(=O)O)c2ccccc2c1=O,-6,41*,1,1,-10,9
O=C1/C(=C\c2cccs2)SC(=S)N1C1CCS(=O)(=O)C1 (centres undefined),0,39*,0,0,5,-5
Nn1cc(-c2ccccc2)nc1SCC(=O)NCCc1ccccc1,-4,1,-1,0,3,-2
CC(C)c1ccc(NC(=O)CNS(=O)(=O)c2ccc(F)cc2)cc1,-5,-4,0,1,-1,-17
C#CCSc1ncc(-c2ccccc2)cn1,5,90*,0,-1,4,-12
Oc1ccccc1-c1nc(NCc2ccco2)c2ccccc2n1,0,2,-2,-1,-5,16
C[C@@H]1CN([C@@H](C)CO)C(=O)c2cccc(NC(=O)Nc3ccc(F)cc3)c2O[C@@H]1CN(C)Cc1ccc(Oc2ccccc2)cc1,-5,11,0,-2,-5,8
O=C1N[C@@H](c2ccccc2)COC(=O)[C@H](Cc2ccc(F)cc2)C/C=C\C[C@H]1CC(=O)N(CCO)Cc1ccccc1,0,-1,1,3,3,.
O=C(CCCn1c(=O)oc2ccccc21)N1CCN(c2ccc(F)cc2)CC1,-11,-10,-1,1,1,-94
